Most compounds without a hit are left out; they make up all but 1.1% or so of the library.
FXIIa inh 1536 – inhibitors of human coagulation factor XIIa | purified FXIIa, Boc-QGR-AMC fluorogenic substrate, 2 h | inhibition, % at 5 µM | P00748 | AID 800 | actives 0.3% (n = 220,000); in the data active = inhibition above about 40%
Target sequence (P00748 20-372 limits assumed): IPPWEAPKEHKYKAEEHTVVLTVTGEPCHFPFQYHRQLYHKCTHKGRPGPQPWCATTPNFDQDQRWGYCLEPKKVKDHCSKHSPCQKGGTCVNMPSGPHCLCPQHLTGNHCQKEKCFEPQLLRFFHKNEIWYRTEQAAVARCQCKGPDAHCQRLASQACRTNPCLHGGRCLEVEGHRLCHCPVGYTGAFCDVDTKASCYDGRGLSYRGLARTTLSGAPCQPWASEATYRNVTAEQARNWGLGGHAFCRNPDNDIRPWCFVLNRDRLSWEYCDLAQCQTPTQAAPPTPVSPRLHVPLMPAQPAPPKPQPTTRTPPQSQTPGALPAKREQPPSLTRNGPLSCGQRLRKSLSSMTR
Target sequence (P00748 373-615 limits assumed): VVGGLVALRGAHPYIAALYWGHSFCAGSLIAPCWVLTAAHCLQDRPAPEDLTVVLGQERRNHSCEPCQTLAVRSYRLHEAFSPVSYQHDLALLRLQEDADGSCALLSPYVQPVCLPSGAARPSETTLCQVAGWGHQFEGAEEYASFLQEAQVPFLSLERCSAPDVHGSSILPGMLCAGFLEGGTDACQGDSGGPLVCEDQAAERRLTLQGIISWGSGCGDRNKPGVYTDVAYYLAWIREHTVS
Thrombin inh – inhibitors of human thrombin; inhibition, % at 5 µM; alpha-thrombin, Boc-VPR-AMC fluorogenic substrate cleavage; P00734; actives 0.26% (n = 220,000); AID 1046;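 active = inhibition at or above 40%; inactive = inhibition below 40%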
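System – human alpha-thrombin · Medium – pH 7.5 Tris (50 mM) with NaCl 150 mM, Tween 20 0.05% · Compound – single-point dosing at 5 µM, 0.2% DMSO · Incubation – enzyme reaction carried out at room temperature · Technique – fluorescence of released AMC, ex 355 nm, em 460 nm · Read-out basis – % inhibition of thrombin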
FXIa inh 1536 – inhibitors of human coagulation factor XIa; purified FXIa, Boc-Glu-Ala-Arg-AMC fluorogenic substrate; actives 0.14% (n = 220,000); AID 798; inhibition, % at 5 µM;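 active = inhibition of at least 40%; inactive = inhibition below 40%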;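 note: fluorescence of freed AMC excited at 355 nm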
Biofilm kill mix – mixture kills Candida albicans biofilm cells; C. albicans biofilm persisters + clotrimazole, fluorescence viability; primary screen in compound mixtures of four per well; inhibition, % at 7.6 µM; actives 0.02% (n = 120,000); AID 1242;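 active = inhibition above 30.3% in the primary screen of four-compound pools, then above 30% when the compound was retested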;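 note: compounds exposed to preformed 24 h biofilms for 48 h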
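Assay system: C. albicans biofilms / Medium: RPMI/MOPS medium, pH 7.0 / Schedule: biofilm formation 24 h, compound exposure 48 h, 37 °C / Measured by: Alamar Blue fluorescence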
Furin inh – inhibitors of human furin | P09958 | inhibition, % at 20 µM or 30 µM | actives 0.061% (n = 220,000) | purified furin, fluorogenic substrate cleavage; in the data active = inhibition above about 25%
hK5 inh – inhibitors of human kallikrein 5 | inhibition, % at 5 µM | actives 0.59% (n = 210,000) | AID 873 | recombinant hK5, fluorogenic AMC substrate cleavage | Q9Y337;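 active = inhibition of 40% or more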
Of the large screens only hits and unclear results are named; the others gave an inactive call.

O=C(c1cccc(Cl)c1)N1CCN(Cc2ccncc2)CC1	none (no result: Biofilm kill mix)
O=C(c1cccc(S(=O)(=O)N2CCc3ccccc3C2)c1)N1CCN(c2ccc(O)cc2)CC1	none
Cc1cc(C)n2nc(C(=O)N/N=C/c3cccc(Cl)c3)nc2n1	none
COc1cc(CNC(=O)c2ccc(Cn3nc(C)c(Cl)c3C)o2)cc(OC)c1	none (no result: Biofilm kill mix)
CC(=O)Nc1ccc(S(=O)(=O)n2cnc3cc(C)c(C)cc32)cc1	Thrombin inh 104, hK5 inh 92 (no result: Biofilm kill mix)
CSc1nc(SCC(=O)O)c2c3c(sc2n1)COC(C)(C)C3	FXIIa inh 1536 52
CCN1CCN(C(=O)c2cnn3c(C(F)F)cc(-c4ccc(C)cc4)nc23)CC1	none (no result: Biofilm kill mix)
NC(=O)c1c(NC(=O)Cn2nc(C(=O)O)c3ccccc3c2=O)sc2c1CCCC2	Thrombin inh 99
O=c1c2[nH]c3cccc(Cl)c3c2ncn1CCN1CCCCC1	FXIIa inh 1536 43 (no result: Biofilm kill mix)
CCc1nccn1C(=O)c1cnn2c(C(F)F)cc(-c3ccccc3)nc12	Thrombin inh 76 (no result: Biofilm kill mix)
CCOC(=O)c1[nH]c(C)c(C(=O)Nc2ccc(C)cc2C)c1C	hK5 inh 80 (no result: Biofilm kill mix)
N#C/C(=C(/O)CCl)c1nc2ccccc2[nH]1	none
OCCC1CN(Cc2cccn2-c2ccccn2)CCN1Cc1ccccc1 (centres undefined)	none (no result: hK5 inh)
Cc1occc(=O)c1OC(=O)Nc1ccc(Cl)c(Cl)c1	hK5 inh 47.5
COc1cc(C(N)=O)cc(Cl)c1OC	FXIIa inh 1536 47
COc1ccc(OC)c(NC(=O)CC2C(=O)NCCN2C(=O)Nc2cccc(Cl)c2)c1 (centres undefined)	FXIIa inh 1536 45 (no result: Biofilm kill mix)
COC(=O)c1ccc(C(=O)NCCCCO)cc1	none
Cc1ccsc1C(=O)NCCC(c1ccccc1)c1ccccc1	FXIIa inh 1536 48
CSc1cccc(NC(=S)NCCCN2CCN(c3ccc(F)cc3)CC2)c1	none
CCOC(=O)C1CCCN(c2oc(-c3ccc(OC)cc3)nc2C#N)C1 (centres undefined)	none
O=C(/C=C/c1ccccc1)N1CCN(c2c(Cl)cccc2[N+](=O)[O-])CC1	none
CCOc1ccc(-n2c(SCC(N)=O)nc3c([nH]c4ccccc43)c2=O)cc1	hK5 inh 44 (no result: Biofilm kill mix)
CC(=O)c1cccc(NC(=O)c2csc(-n3nc(C)cc3C(F)(F)F)n2)c1	hK5 inh 56 (no result: Biofilm kill mix)
CCn1nc(C)c(NC(=O)CC23CC4CC(CC(C4)C2)C3)c1C	none
COc1ccc(N2CC(C(=O)Nc3nnc(SCC(=O)c4ccccc4)s3)CC2=O)cc1 (centres undefined)	hK5 inh 62.6
OCc1nc2ccccc2n1/N=C/c1cccs1	hK5 inh 43
COc1ccccc1NC(=O)c1ccc(S(=O)(=O)N2CCOCC2)cc1	none (no result: Biofilm kill mix)
Nc1nnc(-c2cccc([N+](=O)[O-])c2)o1	hK5 inh 51
COc1cccc(C(=O)N/N=C/c2ccc(OC3CSC3)cc2)c1	hK5 inh 45 (no result: Biofilm kill mix)
CCN(CC(=O)Nc1c(F)cccc1F)C(=O)CCc1ccc(OC)cc1	none
COc1ccc(S(=O)(=O)N(CCCN2CCCC2=O)Cc2cc3c(C)cc(C)cc3[nH]c2=O)cc1	hK5 inh 133 (no result: Biofilm kill mix)
CN(CCO)c1cnccn1	none
CCc1nc2oc3ccccc3c(=O)c2c(=O)n1Cc1ccccc1	none (no result: Biofilm kill mix)
CCOC(=O)CNC(=O)Cn1cnc2c(nnn2-c2cccc(Cl)c2)c1=O	FXIIa inh 1536 43 (no result: Biofilm kill mix)
O=C(Cn1cc2c(n1)CCCC2)NCc1ccccn1	hK5 inh 45 (no result: Biofilm kill mix)
CCOC(=O)c1c(/N=C/C2=C(O)CCCC2=O)sc2c1CCCC2	none
COc1cc(CC(=O)Nc2nccs2)cc(OC)c1OC	hK5 inh 43 (no result: Biofilm kill mix)
COc1cccc2sc(/N=C/N(C)C)nc12	FXIIa inh 1536 46
CC1=C(C(=O)N2CCCCC2)C(c2cccs2)C2=C(CCCC2=O)N1 (centres undefined)	hK5 inh 138 (no result: Biofilm kill mix)
CCCCNC(=O)Cn1cnc2ccc(S(=O)(=O)N3CCC(C)CC3)cc2c1=O	none (no result: hK5 inh)
Cc1ccc(NC(=O)CCn2cccc2)cc1C	FXIIa inh 1536 43.0 (no result: Biofilm kill mix)
COCCSc1nnc(NC(=O)c2ccc([N+](=O)[O-])cc2)s1	none
CC(C)N(C)C(=O)C(=O)c1cccn1-c1cccc(Cl)c1C#N	none (no result: Thrombin inh)
CCCC(=O)NC(=S)Nc1ccc(Cl)cn1	hK5 inh 112 (no result: Biofilm kill mix)
COc1cccc(CN(C)C(=O)CCc2nnc(-c3ccsc3)o2)c1	Thrombin inh 94
CCc1nc2ccccc2c(C(=O)OCC(=O)C(C)(C)C)c1C	Thrombin inh 47
O=C(O)CP(=O)(c1ccccc1)c1ccccc1	hK5 inh 42 (no result: Biofilm kill mix)
O=[N+]([O-])c1ccc(C2=NN(CCO)C(=Nc3ccc(OC(F)(F)F)cc3)SC2)cc1	none
Cc1nn2c(CN(C(=O)CN3CCOCC3)c3ccccc3)nnc2c2ccccc12	FXIIa inh 1536 42
COc1ccc(CN(C(=O)c2snc(C(N)=O)c2N)C(C(=O)NC(C)(C)C)c2ccco2)cc1 (centres undefined)	FXIIa inh 1536 43 (no result: Biofilm kill mix)
O=C(CC12CC3CC(CC(C3)C1)C2)NCC(c1ccc(F)cc1)N1CCOCC1 (centres undefined)	none
CSc1ncc(CN2CCc3c([nH]c4ccccc34)C2c2cccc(O)c2)cn1 (centres undefined)	none
N#Cc1ccc(OCC(=O)N/N=C/C2CC=CCC2)cc1 (centres undefined)	none
CCOC(=O)c1ccc(Cl)c(S(=O)(=O)N2CCCC2)c1	none
CC(=O)c1ccc(OCC(O)CN2C(C)CCCC2C)cc1 (centres undefined)	hK5 inh 52 (no result: Biofilm kill mix)
Cc1nc(C)c(C(=O)NCCC(c2ccccc2)c2ccccc2)o1	none
COc1ccc(N(CC(=O)NCc2cccnc2)S(=O)(=O)c2ccccc2[N+](=O)[O-])c(OC)c1	none
Cc1ccc(S(=O)(=O)N(CC#N)CC#N)cc1	none
O=c1c2[nH]c3cccc(Cl)c3c2ncn1CC1CCCO1 (centres undefined)	none
C=CCc1cc(C=O)cc(OCC)c1O	none
CCN(CC)S(=O)(=O)c1cccc(NC(=O)/C=C/c2cccc([N+](=O)[O-])c2)c1	Thrombin inh 95.4, hK5 inh 67.3
Cc1c(C(=O)c2ccc(Cl)c(Cl)c2)cnc2cc3c(cc12)OCO3	none
Cc1ccc(S(=O)(=O)NN2C(=O)/C(=C/c3cccn3C)SC2=S)cc1	hK5 inh 41
c1ccc(-c2n[nH]c3c2CCC3)cc1	hK5 inh 51 (no result: Biofilm kill mix)

Assay outcomes: PubChem BioAssay, several laboratories
